# How the values were obtained:
# WT BMDMs = assay: Cytokine secretion by WT BMDMs; format: cell-based, mouse; conditions: GM 4 mM, PB-resin, 24 h
# Summary of the method: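 Bone-marrow macrophages were derived from female C57BL/6J mice (GM-CSF or L929 supernatant, 6 days) and moved to serum-free IMDM. They were given 4 mM test compound or 100 ng/mL LPS for 24 h, each either untreated or first neutralised with polymyxin B resin. Supernatants were cleared at 16,000 × g and TNF-α was measured by sandwich ELISA, with samples prediluted in 1% BSA/PBS when needed.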
# Tlr4-/- BMDMs [1] = assay: Cytokine secretion by Tlr4-/- BMDMs; format: cell-based, mouse; conditions: ELISA, 24 h; GM 4 mM, MDP 0.4 mM, LPS 100 ng/mL, CpG 100 nM
# Summary of the method: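 Murine BMDMs were differentiated 6 days in complete medium with 20 ng/mL GM-CSF or 10% L929 supernatant, then switched to serum-free IMDM and stimulated 24 h. Mouse TNF-α and IL-6 in culture supernatants were quantified by sandwich ELISA. Samples were prediluted in 1% BSA in PBS, pH 7.4, where needed.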
# mTLR4/mMD2 (K263A / wt) = mTLR4/mMD2 (K263A / wt) (Mus musculus, UniProt Q9JHF9+Q9QUK6, K263A); assay: NF-κB SEAP in HEK-Blue Null1, mTLR4 K263A / mMD2 wt; format: cell-based; conditions: GM 0.4, 0.2 mM, 24 h
# Chain of mTLR4/mMD2 (K263A / wt) (Q9QUK6 26-835 K263A): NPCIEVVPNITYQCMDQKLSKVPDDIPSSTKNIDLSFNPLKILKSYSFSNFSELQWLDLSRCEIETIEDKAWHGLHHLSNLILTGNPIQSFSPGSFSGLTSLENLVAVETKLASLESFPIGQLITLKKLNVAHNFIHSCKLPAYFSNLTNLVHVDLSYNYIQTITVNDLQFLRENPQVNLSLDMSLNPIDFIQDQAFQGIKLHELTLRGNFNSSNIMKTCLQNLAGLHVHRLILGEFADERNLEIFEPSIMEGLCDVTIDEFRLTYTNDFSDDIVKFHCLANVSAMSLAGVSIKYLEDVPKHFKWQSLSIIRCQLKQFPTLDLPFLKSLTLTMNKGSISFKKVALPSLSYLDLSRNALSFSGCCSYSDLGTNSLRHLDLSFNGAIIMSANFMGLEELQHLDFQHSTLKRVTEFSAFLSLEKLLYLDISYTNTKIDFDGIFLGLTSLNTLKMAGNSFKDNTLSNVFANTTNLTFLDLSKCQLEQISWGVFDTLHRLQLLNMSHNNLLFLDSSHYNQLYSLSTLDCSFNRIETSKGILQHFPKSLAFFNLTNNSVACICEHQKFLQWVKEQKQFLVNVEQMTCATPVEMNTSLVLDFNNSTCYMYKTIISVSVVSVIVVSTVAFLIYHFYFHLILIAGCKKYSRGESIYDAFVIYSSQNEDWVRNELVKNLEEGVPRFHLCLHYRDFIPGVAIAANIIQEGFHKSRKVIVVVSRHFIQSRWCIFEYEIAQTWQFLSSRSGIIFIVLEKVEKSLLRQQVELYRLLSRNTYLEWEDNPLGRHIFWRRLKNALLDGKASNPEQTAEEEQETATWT
# Chain of mTLR4/mMD2 (K263A / wt) (Q9JHF9 19-160): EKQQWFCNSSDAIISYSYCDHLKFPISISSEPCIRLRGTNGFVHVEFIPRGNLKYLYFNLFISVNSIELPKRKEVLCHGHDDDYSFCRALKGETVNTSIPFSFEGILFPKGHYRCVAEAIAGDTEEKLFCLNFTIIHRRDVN
# Summary of the method: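 Point mutants of mTLR4 or mMD2 were made by site-directed mutagenesis. HEK-Blue Null1 cells were co-transfected by lipofection for 16 h with 500 ng total of mTLR4 and Myc-tagged mMD2 plasmids (1:1); mock wells received lipofection reagent only. After a medium change the next day, cells were treated for 24 h. NF-κB SEAP was measured and normalised to water-treated samples; data are mean ± s.e.m., n = 3.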
# Tlr4-/- BMDMs [2] = assay: RNAseq of Tlr4-/- BMDMs; format: cell-based, mouse; conditions: GM 8 mM, 24 h, n = 3
# Summary of the method: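 BMDMs were differentiated 6 days from mouse bone marrow with GM-CSF or L929 supernatant at 800,000 cells/well, switched to serum-free IMDM and stimulated 24 h; MDP 0.4 mM was run alongside. Total RNA was extracted for RNAseq. Differentially expressed genes were called at p < 0.01 and logFC > 1 and plotted as mean heatmaps; n = 3.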
# RAW264.7 cells = assay: Cytokine expression in RAW264.7 macrophages; format: cell-based, mouse; conditions: GM 1-4 mM, M 4 mM, 24 h
# Summary of the method: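 RAW264.7 cells were kept in high-glucose IMDM with HEPES, 5% heat-inactivated FBS and penicillin/streptomycin at 37 °C, 5% CO2. They were exposed to test compounds for 24 h (n = 4). Total RNA was extracted with a column kit, and TNF-α and IL-6 transcripts were quantified by RT-qPCR using the 2-ΔΔCt method, normalised to β-act.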
# [3] = system: NF-κB signaling in RAW-Dual WT cells; assay: RAW-Dual WT NF-κB reporter; format: cell-based, mouse; conditions: 24 h
# Summary of the method: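 RAW-Dual cells (WT or Tlr4-/-) were seeded at 100,000 cells/well in complete DMEM without selection antibiotics, 24 h before treatment. Test compounds were added for 24 h (n = 3). NF-κB-driven SEAP was read by mixing supernatant 1:4 with Quanti-Blue, incubating 6 h at 37 °C and measuring absorbance at 620 nm, blanked against water-treated wells.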
# [4] = system: IRF signaling in RAW-Dual WT cells; assay: RAW-Dual WT IRF reporter; format: cell-based, mouse; conditions: 24 h
# [5] = system: NF-κB p65 and MAPK p38 phosphorylation in WT BMDMs; assay: Immunoblot of p65 and p38 phosphorylation in WT BMDMs; format: cell-based, mouse; conditions: GM 5 mM
# Summary of the method: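 Bone-marrow macrophages from WT or Tlr4-/- C57BL/6J mice were stimulated directly with 5 mM test compound or 500 ng/mL LPS. Cells were lysed in Tris/SDS/Triton buffer with protease and phosphatase inhibitors plus 10 mM DTT and boiled, then run on SDS-PAGE and transferred to PVDF. Blots were probed with rabbit antibodies to total or phospho-p65, total or phospho-p38 and GAPDH (1:1000, 4 °C overnight), then HRP anti-rabbit (1:5000).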
# Tlr4-/- C57BL/6 J mice = assay: DSS-induced colitis model in Tlr4-/- mice; format: in vivo, mouse; conditions: GM 10 mg/kg i.p. daily, 3% DSS
# Summary of the method: (§1)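 Male SPF C57BL/6J mice aged 7–8 weeks, WT or Tlr4-/- (bred in house), were age-, weight- and sex-matched. They drank 3% (w/v) DSS water for 7 days and were then euthanised. Test compound (10 mg/kg) or PBS (5 mL/kg) was given i.p. daily from 2 days before DSS until the end. Body weight was recorded daily.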
# THP-1 cells = assay: Cytokine expression in THP-1 monocytes; format: cell-based, human; conditions: GM 2-8 mM
# Summary of the method: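 THP-1 cells were kept in RPMI 1640 with 10% heat-inactivated FBS. They were seeded at 100,000 cells/well in half-serum medium and stimulated immediately, with MDP 0.4 mM as control. Total RNA was extracted and cytokine transcripts were measured by RT-qPCR; n = 4.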
# WT C57BL/6 J mice = assay: DSS-induced colitis model in WT mice; format: in vivo, mouse; conditions: GM 10 mg/kg i.p. daily
# Summary of the method: as §1
# [6] = GM abundance in mouse gut after intraperitoneal injection; format: in vivo; conditions: mice, i.p. injection of GM; LC-MS
# NOD2 = assay: HEK-Blue NOD2 SEAP reporter assay; format: cell-based, human; conditions: MDP, M-AE 200 nM; GM, M 20 μM; 18 h
# Summary of the method: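 HEK-Blue hNod1 or hNod2 cells were seeded at 50,000 cells/well in DMEM/10% FBS without selection antibiotics and stimulated at once for 18 h (n = 3). Supernatant was mixed 1:4 with Quanti-Blue and incubated 6 h at 37 °C, and absorbance was read at 620 nm. Values were blanked against water-treated wells, and the respective parental Null cell readouts were subtracted.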
# mTLR4/mMD2 (wt / F119A) = mTLR4/mMD2 (wt / F119A) (Mus musculus, UniProt Q9JHF9+Q9QUK6, F119A); assay: NF-κB SEAP in HEK-Blue Null1, mTLR4 wt / mMD2 F119A; format: cell-based; conditions: GM 0.4, 0.2 mM, 24 h
# Chain of mTLR4/mMD2 (wt / F119A) (Q9QUK6 26-835): as the sequence (Q9QUK6 26-835 K263A) above, with A238K counted along it
# Chain of mTLR4/mMD2 (wt / F119A) (Q9JHF9 19-160 F119A): as the sequence (Q9JHF9 19-160) above, with F101A counted along it
# Summary of the method: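 Site-directed mTLR4 or mMD2 variants were made by mutagenesis. HEK-Blue Null1 cells were co-transfected 16 h with 500 ng mTLR4 and mMD2-Myc plasmids (1:1) by lipofection; mock cells got water/Lipofectamine. After a medium change, cells were treated 24 h. Supernatant SEAP was measured with Quanti-Blue (37 °C, 6 h, A620), normalized to H2O-treated cells; mean ± s.e.m., n = 3.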
compound,measurement,setting,value
"CC(=O)N[C@H]1[C@H](O[C@H]2[C@H](O[C@H](C)C(=O)O)[C@@H](NC(C)=O)C(O)O[C@@H]2CO)O[C@H](CO)[C@@H](O)[C@@H]1O (stereo partly drawn) [GM, N-acetylglucosamine-β−1,4-N-acetylmuramic acid]",TNF-α induction in BMDMs after polymyxin B neutralization (in words),WT BMDMs,unaffected by polymyxin B neutralization
same,TNF-α and IL-6 production in Tlr4-/- BMDMs (in words),Tlr4-/- BMDMs [1],fails to elicit increased levels of TNF-α and IL-6
same,Effect of mutation mTLR4_K263 on NF-κB activity (in words),mTLR4/mMD2 (K263A / wt),abolished GM-triggered NF-κB activity
same,"Cytokine and chemokine genes by RNAseq, Tlr4-/- BMDMs",Tlr4-/- BMDMs [2],fails to induce the expression of these genes
same,"Immuno-stimulatory activity (TNF-α, IL-6) in RAW264.7 (in words)",RAW264.7 cells,dose-dependent immuno-stimulatory activity
same,NF-κB signaling in RAW-Dual WT cells (in words),[3],dose-dependent activation of both NF-κB and IRF signaling
same,IRF signaling in RAW-Dual WT cells (in words),[4],dose-dependent activation of both NF-κB and IRF signaling
same,p65 and p38 phosphorylation in WT BMDMs,[5],mild increase in phosphorylation
same,DSS-induced colitis in Tlr4-/- mice: weight loss and colonic shortening,Tlr4-/- C57BL/6 J mice,failed to prevent weight loss and colonic shortening
same,Cytoprotective responses in colitis Tlr4-/- mice,Tlr4-/- C57BL/6 J mice; RT-qPCR,No upregulation of cytoprotective responses
same,Immuno-stimulatory activity in THP-1 (in words),THP-1 cells,dose-dependent immuno-stimulatory activity
same,"H&E-stained colonic tissue, WT DSS mice",WT C57BL/6 J mice; 3% DSS,reduced epithelial erosion and mononuclear cell infiltration
same,"Colonic Il10, WT DSS mice","WT C57BL/6 J mice; 3% DSS, RT-qPCR",no significant change in Il10 was observed
same,"Colonic cytoprotective factors Keap1 and Hspb1, WT DSS mice","WT C57BL/6 J mice; 3% DSS, RT-qPCR",upregulated
same,"Colonic expression of Tnfa, Il1b, Ccl2, WT DSS mice","WT C57BL/6 J mice; 3% DSS, RT-qPCR",significantly suppressed
same,Morbidity in mice,WT C57BL/6 J mice; without DSS treatment,did not result in any morbidity in mice
same,Abundance in the mouse gut after intraperitoneal injection,[6],temporally increased its abundance in the mouse gut
same,NOD2 activation in HEK-Blue reporter cells (in words),NOD2,unable to activate NOD1/2
same,Effect of mutation mMD-2_F119 on NF-κB activity (in words),mTLR4/mMD2 (wt / F119A),did not significantly impair the activity of GM

# Source: article PMC12219203 (Nature Communications, 2025)
